Columns and labels:
[1] = test system: H69AR; assay: Reversal of Daunorubicin resistance in human NCI-H69AR cells assessed as Daunorubicin GI50 at 10 uM measured for 72 hrs by MTT assay; type: functional
How it was run: (§1)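 Reversal assay: resistant lines (A2780/ADR, H69AR, MDCK II BCRP) and parental lines seeded as for MTT assay with modulator solutions of 1, 10 and 100 µM added (final 0.1, 1, 10 µM) and daunorubicin (P-gp, MRP1) or SN-38 (BCRP) at final 10 nM–10 µM. 72 h, MTT read-out; GI50 by variable-slope fit. Resistance factor = resistant/sensitive GI50; potentiation factor = GI50 without/with modulator.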

[2] = test system: H69AR; assay: Reversal of Daunorubicin resistance in human NCI-H69AR cells assessed as Daunorubicin GI50 at 1 uM measured for 72 hrs by MTT assay; type: functional; how it was run: as §1
[3] = Potentiation factor, ratio of GI50 for daunorubicin resistant human A2780 ADR cells expressing P-gp cells to GI50 for reversal of daunorubicin resistance in human A2780 ADR cells assessed as daunorubicin GI50 at 1 uM by MTT assay (reference value: 1 uM); type: functional; how it was run: as §1
[4] = Inhibition of daunorubicin sensitive human A2780 ADR cells expressing P-gp measured for 72 hrs by MTT assay; type: functional; how it was run: as §1
[5] = test system: H69AR; assay: Potentiation factor, ratio of GI50 for daunorubicin resistant human NCI-H69AR cells expressing MRP1 cells to GI50 for reversal of daunorubicin resistance in human NCI-H69AR cells assessed as daunorubicin GI50 at 0.1 uM (reference value: 1 uM); type: functional; how it was run: as §1
[6] = Reversal of SN-38 resistance in dog MDCK-II-BCRP cells assessed as SN-38 GI50 at 0.1 uM measured for 72 hrs by MTT assay; type: functional; settings: Canis lupus familiaris; how it was run: as §1
[7] = Potentiation factor, ratio of GI50 for daunorubicin resistant human A2780 ADR cells expressing P-gp cells to GI50 for reversal of daunorubicin resistance in human A2780 ADR cells assessed as daunorubicin GI50 at 0.1 uM (reference value: 1 uM); type: functional; how it was run: as §1
[8] = Reversal of drug resistance in dog MDCK-II-BCRP cells expressing BCRP; type: functional, cell-based, Canis lupus familiaris
How it was run: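 Cells seeded per well (A2780/ADR 8,000; H69AR 20,000; MDCK II BCRP 3,000) with test compound at 1, 10 or 100 µM solutions added before cells. Daunorubicin (P-gp, MRP1) or SN-38 (BCRP) added to final 10 nM–10 µM. 72 h at 37 °C, then MTT viability read at 570 nm. GI50 from variable-slope nonlinear fits, compared with parental lines; three independent experiments in duplicate.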

[9] = test system: MRP1; assay: Therapeutic index, ratio of GI50 for antiproliferative activity against human NCI-H69AR cells to IC50 for inhibition of MRP1 in human NCI-H69AR cells; type: toxicity, cell-based
How it was run: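 Ratio of MTT-assay GI50 to transport-inhibition IC50, both in the resistant line. GI50 comes from 72 h exposure at 37 °C to dilutions up to 1000 µM, with medium as 100% and 10% DMSO as 0% viability. IC50 comes from calcein AM (A2780/ADR), daunorubicin (H69AR) or pheophorbide A (MDCK II BCRP) accumulation.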

[10] = test system: H69AR; assay: Potentiation factor, ratio of GI50 for daunorubicin resistant human NCI-H69AR cells expressing MRP1 cells to GI50 for reversal of daunorubicin resistance in human NCI-H69AR cells assessed as daunorubicin GI50 at 10 uM (reference value: 1 uM); type: functional; how it was run: as §1
[11] = test system: MDCK-II; assay: Antiproliferative activity against dog MDCK-II cells assessed as reduction in cell viability measured for 72 hrs bt MTT assay; type: functional; settings: Canis lupus familiaris

EC50 [8]: 478 nM
SMILES: N#Cc1cn(CCCc2ccccc2)c2c(N3CCN(CCc4c[nH]c5ccccc45)CC3)ncnc12
GI50 [1]: 445 nM
GI50 [2]: 1170 nM
RatioGI50 [3]: 9.8
GI50 [4]: 10 nM
PF [5]: 1.8
GI50 [6]: 916 nM
PF [7]: 2
selectivity ratio [9]: 303
PF [10]: 8.6
GI50 [11]: 37.2 µM

Source: ChEMBL document CHEMBL5260824, “9-Deazapurines as Broad-Spectrum Inhibitors of the ABC Transport Proteins P-Glycoprotein, Multidrug Resistance-Associated Protein 1, and Breast Cancer Resistance Protein” (J Med Chem, 2017)
